Assays:
Type in all cases: functional
Staphylococcus aureus [1] = experiment: Effect on growth in Staphylococcus aureus MN8 at 9.0 mM after 24 hrs (reference value: 100%)
In short: (§1)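 Test-tube growth assay: 10 ml growth medium (brain heart infusion with 10% fetal bovine serum, MgCl2, L-glutamine) inoculated to 5 × 10^6 CFU/ml from a 24 h 37°C preculture. Compound diluted in medium, or dissolved in methanol with methanol-matched controls. After 24 h at 37°C with 5% CO2, OD600 and viable counts read. Growth given as % of CFU/ml of untreated controls in the same experiment.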

Staphylococcus aureus [2] = experiment: microbe, parasite or virus in culture; conditions: 24 h
Staphylococcus aureus [3] = experiment: Effect on growth in Staphylococcus aureus MN8 at 0.05 mM after 24 hrs (reference value: 100%); in short: as §1
Staphylococcus aureus [4] = experiment: Effect on growth in Staphylococcus aureus MN8 at 0.01 mM after 24 hrs (reference value: 100%); in short: as §1
Staphylococcus aureus [5] = experiment: Effect on growth in Staphylococcus aureus FRI-1187 at 0.50 mM after 24 hrs (reference value: 100%); in short: as §1
Staphylococcus aureus [6] = experiment: Effect on growth in Staphylococcus aureus FRI-1187 at 0.05 mM after 24 hrs (reference value: 100%); in short: as §1
Staphylococcus aureus [7] = experiment: microbe, parasite or virus in culture; conditions: 24 h; remark: listed apart in the source
Staphylococcus aureus [8] = experiment: microbe, parasite or virus in culture; conditions: 24 h; remark: listed apart in the source
Staphylococcus aureus [9] = experiment: Effect on growth in Staphylococcus aureus MN8 at 0.10 % after 24 hrs (reference value: 100%); in short: as §1
Staphylococcus aureus [10] = system: Staphylococcus aureus
Staphylococcus aureus [11] = experiment: Effect on growth in Staphylococcus aureus MN8 at 10.7 mM after 24 hrs (reference value: 100%); in short: as §1
Staphylococcus aureus [12] = experiment: microbe, parasite or virus in culture; conditions: 24 h; remark: listed apart in the source
Staphylococcus aureus [13] = experiment: Effect on growth in Staphylococcus aureus MN8 at 0.75 mM after 24 hrs (reference value: 100%); in short: as §1
Staphylococcus aureus [14] = experiment: Effect on growth in Staphylococcus aureus MN8 at 75.00 mM after 24 hrs (reference value: 100%); in short: as §1
Staphylococcus aureus [15] = experiment: microbe, parasite or virus in culture; conditions: 24 h; remark: listed apart in the source
Staphylococcus aureus [16] = experiment: microbe, parasite or virus in culture; conditions: 24 h; remark: listed apart in the source
Staphylococcus aureus [17] = experiment: Effect on growth in Staphylococcus aureus MN8 at 37.50 mM after 24 hrs (reference value: 100%); in short: as §1
Staphylococcus aureus [18] = experiment: Effect on growth in Staphylococcus aureus MN8 at 7.50 mM after 24 hrs (reference value: 100%); in short: as §1
Staphylococcus aureus [19] = experiment: microbe, parasite or virus in culture; conditions: 24 h; remark: listed apart in the source
Staphylococcus aureus [20] = experiment: microbe, parasite or virus in culture; conditions: 24 h; remark: listed apart in the source
Staphylococcus aureus [21] = experiment: Effect on growth in Staphylococcus aureus MN8 at 0.50 % after 24 hrs (reference value: 100%); in short: as §1
Staphylococcus aureus [22] = system: Staphylococcus aureus; remark: listed apart in the source
Staphylococcus aureus [23] = experiment: Effect on growth in Staphylococcus aureus MN8 at 3.75 mM after 24 hrs (reference value: 100%); in short: as §1
Staphylococcus aureus [24] = experiment: microbe, parasite or virus in culture; conditions: 24 h; remark: listed apart in the source
Staphylococcus aureus [25] = experiment: microbe, parasite or virus in culture; conditions: 26 h
Staphylococcus aureus [26] = experiment: microbe, parasite or virus in culture; conditions: 28 h
Staphylococcus aureus [27] = experiment: microbe, parasite or virus in culture; conditions: 26 h; remark: listed apart in the source
Staphylococcus aureus [28] = experiment: microbe, parasite or virus in culture; conditions: 32 h
Staphylococcus aureus [29] = experiment: microbe, parasite or virus in culture; conditions: 32 h; remark: listed apart in the source
Staphylococcus aureus [30] = experiment: microbe, parasite or virus in culture; conditions: 32 h; remark: listed apart in the source
Staphylococcus aureus [31] = experiment: Effect on growth in Staphylococcus aureus MN8 at 1.00 mM after 24 hrs (reference value: 100%); in short: as §1
Staphylococcus aureus [32] = experiment: Effect on growth in Staphylococcus aureus MN8 at 2.00 mM after 24 hrs (reference value: 100%); in short: as §1
Staphylococcus aureus [33] = experiment: microbe, parasite or virus in culture; conditions: 24 h; remark: listed apart in the source
Staphylococcus aureus [34] = experiment: microbe, parasite or virus in culture; conditions: 24 h; remark: listed apart in the source
Staphylococcus aureus [35] = experiment: Effect on growth in Staphylococcus aureus MN8 at 10.00 mM after 24 hrs (reference value: 100%); in short: as §1
Staphylococcus aureus [36] = experiment: Effect on growth in Staphylococcus aureus MN8 at 5.00 mM after 24 hrs (reference value: 100%); in short: as §1
Staphylococcus aureus [37] = experiment: Effect on growth in Staphylococcus aureus MN8 at 2.50 mM after 24 hrs (reference value: 100%); in short: as §1
Staphylococcus aureus [38] = experiment: microbe, parasite or virus in culture; conditions: 24 h; remark: listed apart in the source
Staphylococcus aureus [39] = experiment: microbe, parasite or virus in culture; conditions: 24 h; remark: listed apart in the source
Staphylococcus aureus [40] = experiment: microbe, parasite or virus in culture; conditions: 24 h; remark: listed apart in the source
Staphylococcus aureus [41] = experiment: Effect on growth in Staphylococcus aureus FRI-1187 at 3.00 mM after 24 hrs (reference value: 100%); in short: as §1
Staphylococcus aureus [42] = experiment: Effect on growth in Staphylococcus aureus FRI-1187 at 1.50 mM after 24 hrs (reference value: 100%); in short: as §1
Staphylococcus aureus [43] = experiment: microbe, parasite or virus in culture; conditions: 24 h; remark: listed apart in the source
Staphylococcus aureus [44] = experiment: microbe, parasite or virus in culture; conditions: 24 h; remark: listed apart in the source
Staphylococcus aureus [45] = experiment: Effect on growth in Staphylococcus aureus MN8 at 120.00 mM after 24 hrs (reference value: 100%); in short: as §1
Staphylococcus aureus [46] = experiment: Effect on growth in Staphylococcus aureus MN8 at 80.00 mM after 24 hrs (reference value: 100%); in short: as §1
Staphylococcus aureus [47] = experiment: microbe, parasite or virus in culture; conditions: 24 h; remark: listed apart in the source
Staphylococcus aureus [48] = experiment: microbe, parasite or virus in culture; conditions: 24 h; remark: listed apart in the source

Compound: CCCCCCCCCCCCOCCOCCOCCO
- Activity (Staphylococcus aureus [1]): 7.3%
- inhibition at 9000 µM (Staphylococcus aureus [2]): 1%

Compound: Oc1cc(Cl)ccc1Oc1ccc(Cl)cc1Cl [TRICLOSAN]
- Activity (Staphylococcus aureus [3]): 0%
- Activity (Staphylococcus aureus [4]): 5.6%
- Activity (Staphylococcus aureus [5]): 35.5%
- Activity (Staphylococcus aureus [6]): 136.4%
- inhibition at 500 µM (Staphylococcus aureus [7]): 3.7%
- inhibition at 50 µM (Staphylococcus aureus [8]): 9.9%

Compound: O=C(O)c1ccccc1O [SALICYLIC ACID]
- Activity (Staphylococcus aureus [9]): 31%
- inhibition (INH) (Staphylococcus aureus [10]): 26.3%

Compound: CCCCCCCCCCCC(=O)NCCOC(=O)C(CC(=O)[O-])S(=O)(=O)[O-].[Na+].[Na+] (stereo unspecified) [DISODIUM LAURAMIDO MEA]
- Activity (Staphylococcus aureus [11]): 29.4%
- inhibition at 10700 µM (Staphylococcus aureus [12]): 0.4%

Compound: C=CC(=C)CCC=C(C)C [MYRCENE]
- Activity (Staphylococcus aureus [13]): 110.8%
- Activity (Staphylococcus aureus [14]): 76.5%
- inhibition at 750 µM (Staphylococcus aureus [15]): 60.3%
- inhibition at 75000 µM (Staphylococcus aureus [16]): 75.2%

Compound: CC1(O)CCC(C(C)(C)O)CC1 (stereo unspecified) [TERPIN]
- Activity (Staphylococcus aureus [17]): 118.7%
- Activity (Staphylococcus aureus [18]): 124.7%
- inhibition at 37500 µM (Staphylococcus aureus [19]): 23.8%
- inhibition at 7500 µM (Staphylococcus aureus [20]): 77.9%

Compound: CC(=O)N[C@@H](Cc1ccc(O)cc1)C(=O)O [ACETYL TYROSINE]
- Activity (Staphylococcus aureus [21]): 19.9%
- Activity (Staphylococcus aureus [9]): 47.5%
- inhibition (INH) (Staphylococcus aureus [22]): 47.1%
- inhibition (INH) (Staphylococcus aureus [10]): 71.5%

Compound: CC(=O)/C=C/C1=C(C)CCCC1(C)C [BETA-IONONE]
- Activity (Staphylococcus aureus [13]): 27.1%
- Activity (Staphylococcus aureus [23]): 1%
- inhibition at 750 µM (Staphylococcus aureus [15]): 10%

Compound: COc1cc(C(=O)O)ccc1O [VANILLIC ACID]
- Activity (Staphylococcus aureus [9]): 24.5%
- inhibition (INH) (Staphylococcus aureus [10]): 38.5%

Compound: CCCCCCCCCCCCOCCOCCOCCOCCO [LAURETH 4]
- inhibition at 10000 µM (Staphylococcus aureus [24]): 0.2%
- inhibition at 2000 µM (Staphylococcus aureus [25]): 1.7%
- inhibition at 10000 µM (Staphylococcus aureus [26]): 2.9%
- inhibition at 20000 µM (Staphylococcus aureus [27]): 1.5%
- inhibition at 2000 µM (Staphylococcus aureus [28]): 0.1%
- inhibition at 10000 µM (Staphylococcus aureus [29]): 0%
- inhibition at 20000 µM (Staphylococcus aureus [30]): 0%

Compound: CC(C)=CCC/C(C)=C/CO [GERANIOL]
- Activity (Staphylococcus aureus [13]): 19.3%
- Activity (Staphylococcus aureus [23]): 3.9%
- inhibition at 750 µM (Staphylococcus aureus [15]): 0.7%

Compound: Oc1ccc(Cc2ccccc2)cc1
- Activity (Staphylococcus aureus [31]): 70.2%
- Activity (Staphylococcus aureus [32]): 37.1%
- inhibition at 1000 µM (Staphylococcus aureus [33]): 91%
- inhibition at 2000 µM (Staphylococcus aureus [34]): 77.2%

Compound: CCCCCCCCCCCCCCOCCOCCOCCOC(=O)CCCCCCCCCCCCC
- Activity (Staphylococcus aureus [35]): 143.3%
- Activity (Staphylococcus aureus [36]): 108%
- Activity (Staphylococcus aureus [37]): 106.6%
- inhibition at 10000 µM (Staphylococcus aureus [38]): 22.2%
- inhibition at 5000 µM (Staphylococcus aureus [39]): 47.4%
- inhibition at 2500 µM (Staphylococcus aureus [40]): 64.9%

Compound: Oc1c(Cl)cc(Cl)c(Cl)c1Cc1c(O)c(Cl)cc(Cl)c1Cl [HEXACHLOROPHENE]
- Activity (Staphylococcus aureus [31]): 143.81%
- Activity (Staphylococcus aureus [32]): 123.7%
- Activity (Staphylococcus aureus [41]): 35.2%
- Activity (Staphylococcus aureus [42]): 75%
- inhibition at 1000 µM (Staphylococcus aureus [33]): 48.1%
- inhibition at 2000 µM (Staphylococcus aureus [34]): 19.6%
- inhibition at 3000 µM (Staphylococcus aureus [43]): 63.5%
- inhibition at 1500 µM (Staphylococcus aureus [44]): 74.3%

Compound: C/C=C/C/C=C/CCC(=O)[C@H]1O[C@H]1C(N)=O [CERULENIN]
- Activity (Staphylococcus aureus [45]): 50%
- Activity (Staphylococcus aureus [46]): 235.1%
- inhibition at 120000 µM (Staphylococcus aureus [47]): 10.7%
- inhibition at 80000 µM (Staphylococcus aureus [48]): 8.4%

Reference: ChEMBL document CHEMBL1649163, “Surfactants, aromatic and isoprenoid compounds, and fatty acid biosynthesis inhibitors suppress Staphylococcus aureus production of toxic shock syndrome toxin 1” (2009)
